High-throughput results from PubChem.
RanGTP-Impb inh: disruptors of Ran-importin-beta complex formation – biochemical, FRET, CFP-Ran, YFP-importin-beta, homogeneous, primary screen; cell-free CFP-Ran/YFP-importin-beta FRET ratio; inhibition, % (concentration not given with the values); 300,000 tested, 1.1% active;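 active = more than half of the replicate wells show a fall in the fluorescence ratio signal beyond about 16%, limit read from the data, passing the limit was not always enough; inconclusive = exactly half of the replicate wells pass the set limit; inactive = fewer than half of replicates pass the limit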;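 also: 0% = DMSO wells and 100% = Ran loaded with GDP instead of GTP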
Runt-SMMHC FRET: Runt domain-CBFb-SMMHC interaction inhibition. Q01196+Q13951. Cerulean-Runt/Venus-CBFb-SMMHC FRET ratio 530/480, 1 h. inhibition, % at 20 µM. 220,000 tested, 0.74% active;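 active = mean inhibition across duplicate retests at 20 µM reaching about 50%, limit read from the data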;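 also: 0% = DMSO wells and 100% = wells with excess untagged CBFb-SMMHC; inhibitors lower the FRET ratio by blocking Runt binding to CBFb-SMMHC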
Runt-CBFb FRET: Runt domain-CBFb interaction inhibition; 220,000 tested, 0.46% active; Cerulean-Runt/Venus-CBFb FRET ratio 530/480, 1 h; Q01196+Q13951; AID 1496; inhibition, % at 20 µM;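 active = inhibition over about 50% at 20 µM in the single-dose screen, limit read from the data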;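 also: 0% = DMSO wells and 100% = excess unlabeled CBFb competitor control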
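test system = Cerulean-Runt domain fusion protein, energy donor | probe or stimulus = Venus-CBFb binding partner, 100 nM | incubation = two 1 h room-temperature incubations shielded from light | detection = fluorescence energy transfer, 422 nm excitation, 530/480 nm emission | measure = loss of energy transfer signal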
TbHK1 inh: T. brucei hexokinase 1 inhibition. recombinant TbHK1, G6PDH-coupled NADH A340. inhibition, % at 10 µM. 220,000 tested, 0.11% active. AID 1430;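 active = inhibition of 50% or more in the single-dose primary screen; inactive = inhibition below 50%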
Hck Nef HTS: inhibitors of human Hck kinase activated by Nef; P08631; Recombinant Hck-YEEI plus Nef, Z-Lyte FRET kinase assay; inhibition, % at 20 µM; 220,000 tested, 0.68% active; AID 463187;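 active = Hck-Nef kinase inhibition above about 50%, limit read from the data; inactive = inhibition below that limit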;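 also: 0% = DMSO with Hck plus Nef and 100% = Hck alone without Nef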
Target sequence (P08631 whole entry, looked up): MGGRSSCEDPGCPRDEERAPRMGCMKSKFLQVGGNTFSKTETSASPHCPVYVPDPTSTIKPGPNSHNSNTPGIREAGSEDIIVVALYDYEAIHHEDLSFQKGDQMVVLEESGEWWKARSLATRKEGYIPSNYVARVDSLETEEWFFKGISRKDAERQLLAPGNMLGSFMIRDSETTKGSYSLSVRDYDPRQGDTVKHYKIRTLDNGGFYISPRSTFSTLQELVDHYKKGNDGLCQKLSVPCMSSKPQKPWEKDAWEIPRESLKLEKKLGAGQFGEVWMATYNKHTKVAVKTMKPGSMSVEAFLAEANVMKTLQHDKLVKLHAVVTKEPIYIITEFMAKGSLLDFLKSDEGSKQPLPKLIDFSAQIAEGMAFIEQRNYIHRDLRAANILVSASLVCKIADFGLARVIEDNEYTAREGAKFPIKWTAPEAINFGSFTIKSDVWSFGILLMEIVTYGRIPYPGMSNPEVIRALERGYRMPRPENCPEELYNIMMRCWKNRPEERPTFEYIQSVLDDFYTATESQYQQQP
p97 inhibitor: blocks human p97 ATPase activity; P55072; recombinant p97 ATPase, Kinase-Glo ATP luminescence, 3 h; inhibition, % at 8 µM; 220,000 tested, 0.42% active; AID 1481; in the data active = inhibition above about 15%;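 also: 0% = DMSO vehicle and 100% = wells lacking enzyme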
YIC counter: counter-screen for RanGTP-importin-beta inhibitors: YIC FRET probe; shares compounds with RanGTP-Impb inh; Purified YIC probe, intramolecular FRET ratio YFP/CFP; IC50, µM; 1,000 tested, 40% active; AID 435026;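 active = fitted half-maximal inhibitory concentration no more than tenfold above the top dose tested; inconclusive = flat fit with 30 to 70% activity, or poor fit; inactive = half-maximal concentration beyond tenfold above the top dose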
Active calls of the source: *; ? = inconclusive; nt = no result shown. The list is not random: actives were taken first. Their share in the collection is about 2.1%.

SMILES	RanGTP-Impb inh	Runt-SMMHC FRET	Runt-CBFb FRET	TbHK1 inh	Hck Nef HTS	p97 inhibitor	YIC counter
OCC1(Cc2cccc(Cl)c2)CCCN(Cc2ccc3cc(F)ccc3n2)C1 (stereo unspecified)	24*	0	-1	1	-10	-3	>50
O=c1cc(N2CCC3(CC2)OCCO3)[nH]c(=O)n1-c1ccc(Br)cc1	17*	2	0	-1	6	5	>50
COc1ccc(CCn2c(=N)c(C(=O)NCC3CCCO3)cc3c(=O)n4cccc(C)c4nc32)cc1 (stereo unspecified)	29*	nt	nt	nt	nt	nt	14*
COc1ccc(/C=C2\SC(=S)N(CC(=O)OCC(=O)Nc3ccc(C)cc3Cl)C2=O)cc1	18*	-31	-12	-6	9	0	>50
CC12OC1C1(O)CCCC1=CC2=O (stereo unspecified)	20*	nt	nt	nt	nt	nt	>50
O=C(Cc1c2ccccc2nc2ccccc12)c1ccccc1	22*	115*	126*	-11	7	2	>50
COc1ccc(C(C[N+](=O)[O-])c2c(C)[nH]n(-c3ccccc3)c2=O)cc1 (stereo unspecified)	-1	nt	nt	nt	nt	nt	nt
CC1CC(=O)C2=C(C1)Nc1ccccc1SC2c1ccc(F)cc1 (stereo unspecified)	-1	-1	1	-12	2	-1	nt
O=C(CSc1nnc(-c2cccc(F)c2)o1)Nc1nncs1	-3	2	0	-1	25	3	nt
CCOc1ccc(NC(=O)/C(C#N)=C/c2cn(CC(=O)O)c3ccccc23)cc1	3	nt	nt	nt	nt	nt	nt
COC(=O)CCC(=O)OC1(C)C(=O)C=C2C=C(C3CC3)N(Cc3ccc4c(c3)OCO4)C=C2C1=O (stereo unspecified)	-4	2	8	-36	18	nt	nt
O=C(OCCCN=C1NS(=O)(=O)c2ccccc21)c1ccccc1F	2	3	0	5	-1	1	nt
c1ccc2c(c1)nc(NCC1CCCO1)c1nnnn12 (stereo unspecified)	23*	28	18	3	0	5	28*
CC1CCN(c2ccccc2NC(=O)c2cc3ccccc3o2)CC1	0	nt	nt	nt	nt	nt	nt
O=C(COC(=O)c1cccnc1Nc1ccccc1F)NCCN1C(=O)CSC1=O	27*	-3	1	-21	1	1	>50
CC(C)OCCCNC(=O)CCSc1ccc(Cl)cc1	27*	-2	1	-5	-1	-3	>50
COc1cc(C(=O)N2CCCN(c3nc4cc(C)ccc4cc3C#N)CC2)cc(OC)c1OC	52*	44	4	nt	nt	nt	15*
Cc1nc(-c2ccccc2)nc2sc(C(=O)c3ccc(F)cc3)c(N)c12	3	72	-55	-5	-101	-11	nt
CC1CN(Cc2c(O)ccc3c2oc(=O)c2ccccc23)CC(C)O1 (stereo unspecified)	2	-4	2	-16	24	3	nt
O=C(NNC1CC(=O)N(c2ccc3c(c2)OCCO3)C1=O)c1ccc(Cl)cc1 (stereo unspecified)	0	-2	nt	2	-5	-1	nt
CC(CC(=O)N1CCN(c2cccc(Cl)c2)CC1)S(=O)(=O)c1ccc2c(c1)NC(=O)CO2 (stereo unspecified)	-2	nt	nt	nt	nt	nt	nt
COc1ccc2cc(C(C)=O)c(=O)oc2c1	19*	62*	19	-26	4	3	35*
O=[N+]([O-])c1ccc(Nc2c3ccccc3nc3ccccc23)cc1	25*	23	48	-1	22	10	>50
COc1cccc(C(=O)Nc2nc(SCc3ccc(Cl)cc3)n[nH]2)c1	0	0	0	5	10	-3	nt
O=C(CCNC(=O)c1ccc(Br)cc1)NNC(=O)C1COc2ccccc2O1 (stereo unspecified)	2	nt	nt	nt	nt	nt	nt
O=C1c2ccccc2NC(c2ccccc2Cl)N1N=C1CCCCCC1 (stereo unspecified)	1	5	3	-3	-2	1	nt
COc1ccc(S(=O)(=O)N2CCC(C(=O)NCc3ccccc3)CC2)cc1OC	-1	0	0	0	14	7	nt
Cc1ccc2c(CN3CC(C)CC(C)C3)cc(=O)oc2c1 (stereo unspecified)	-4	nt	nt	nt	nt	nt	nt
N#C/C(=C\c1ccc(-c2ccc(C(=O)O)cc2)o1)C(=O)Nc1ccc(F)cc1	-25	nt	nt	nt	nt	nt	nt
